Measurements: ChEMBL document CHEMBL2034912, “Synthesis of 4-methylcoumarin derivatives containing 4,5-dihydropyrazole moiety to scavenge radicals and to protect DNA” (Eur J Med Chem, 2012)
Activity calls are given as the source filed them.

What was measured:
Type in all cases: functional
[1] = tested on: Radical scavenging activity; experiment: Antioxidant activity assessed as DPPH radical scavenging activity at 40 uM
Method in brief: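 DPPH dissolved in ethanol to absorbance about 1.00 at 517 nm (ε […] M⁻¹ cm⁻¹). Compound added as an ethanol solution at a single final concentration, and the decay of DPPH absorbance recorded.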

[2] = Antioxidant activity against AAPH-induced DNA oxidation assessed as decrease in thiobarbituric acid reactive substances at 80 to 200 uM measured every 120 mins by spectrophotometry
Method in brief: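 DNA (final 2.0 mg/mL) and AAPH (final 4.0 mM) in phosphate buffer with 10.0 mM EDTA; test compounds added in DMSO across various concentrations; 2.0 mL aliquots incubated at 37 °C. Three tubes withdrawn every 120 min, cooled, treated with TBA and 3.0% trichloroacetic acid, then boiled 15 min; TBARS absorbance read. Inhibition period (t_inh) fitted linearly against concentration.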

[3] = Antioxidant activity assessed as ABTS radical scavenging activity at 40 uM
Method in brief: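 ABTS (4.0 mM) oxidized with 1.41 mM K₂S₂O₈ for 16 h to form the radical cation, then diluted with ethanol to absorbance about 0.70. Compound added at 0.04 mM, and absorbance decay at 734 nm followed over time. Number of radicals trapped (n) is the depleted ABTS radical concentration divided by antioxidant concentration.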

Measured: Activity

Cc1cc(=O)oc2c(C3=NNC(c4cccc([N+](=O)[O-])c4)C3)c(O)ccc12 (centres undefined)
active: all assays above

O=c1ccc2cc3ccoc3c(O)c2o1
active: all assays above

CC(=O)N1N=C(c2c(O)ccc3c(C)cc(=O)oc23)CC1c1ccc(O)cc1O (centres undefined)
active: all assays above

CC(=O)N1N=C(c2c(O)ccc3c(C)cc(=O)oc23)CC1c1cccc([N+](=O)[O-])c1 (centres undefined)
active: all assays above

COc1cc(C2CC(c3c(O)ccc4c(C)cc(=O)oc34)=NN2)ccc1O (centres undefined)
active: all assays above

CC(=O)N1N=C(c2c(O)ccc3c(C)cc(=O)oc23)CC1c1ccc(O)c(O)c1 (centres undefined)
active: all assays above

CC(=O)N1N=C(c2c(O)ccc3c(C)cc(=O)oc23)CC1c1ccccc1O (centres undefined)
active: all assays above

COc1cc(C2CC(c3c(O)ccc4c(C)cc(=O)oc34)=NN2C(C)=O)ccc1O (centres undefined)
active: all assays above
